Test results as given in ChEMBL document CHEMBL1781875, “Chemoenzymatic synthesis with lipase catalyzed resolution and evaluation of antitumor activity of (R/S)-2-[2-hydroxy-3-(4-phenylpiperazin-1-yl)propyl]-1H-pyrrolo[3,4-b]quinolin-3(2H)-one” (Eur J Med Chem, 2011).
pIC50: −log10 of the molar value.

Key:
[1] = system: SK-N-SH; assay: Cytotoxicity against human SK-N-SH cells assessed as cell viability at 25 uM after 48 hrs by MTT assay relative to untreated control; assay type: functional; settings: read-out: Activity
How it was run: (§1)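 Exponentially growing cells seeded at 2.0 × 10⁴ per well in 24-well plates, drug-treated in triplicate for 48 h at 37 °C under 5% CO₂. MTT in RPMI-1640 was added, followed by 2–3 h at 37 °C. Formazan was dissolved in DMSO and OD read at 540 nm. Viability is given as % of untreated cells (100%), mean ± SEM of three determinations.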

[2] = system: A549; assay: Cytotoxicity against human A549 cells assessed as cell viability at 10 uM after 48 hrs by MTT assay relative to untreated control; assay type: functional; settings: A549, 48 h, read-out: Activity; how it was run: as §1
[3] = system: A549; assay: Cytotoxicity against human A549 cells assessed as cell viability at 25 uM after 48 hrs by MTT assay relative to untreated control; assay type: functional; settings: A549, 48 h, read-out: Activity; how it was run: as §1
[4] = system: A549; assay: Cytotoxicity against human A549 cells assessed as cell viability at 50 uM after 48 hrs by MTT assay relative to untreated control; assay type: functional; settings: A549, 48 h, read-out: Activity; how it was run: as §1
[5] = system: SK-N-SH; assay: Cytotoxicity against human SK-N-SH cells assessed as inhibition of cell growth after 48 hrs by MTT assay; assay type: functional, cell-based; how it was run: as §1
[6] = system: A549; assay: Cytotoxicity against human A549 cells assessed as inhibition of cell growth after 48 hrs by MTT assay; assay type: functional, cell-based; settings: A549, 48 h; how it was run: as §1
[7] = system: SK-N-SH; assay: Cytotoxicity against human SK-N-SH cells assessed as cell viability at 10 uM after 48 hrs by MTT assay relative to untreated control; assay type: functional; settings: read-out: Activity; how it was run: as §1
[8] = system: SK-N-SH; assay: Cytotoxicity against human SK-N-SH cells assessed as cell viability at 50 uM after 48 hrs by MTT assay relative to untreated control; assay type: functional; settings: read-out: Activity; how it was run: as §1
[9] = system: SK-N-SH; assay: Cytotoxicity against human SK-N-SH cells assessed as cell viability at 1 uM after 48 hrs by MTT assay relative to untreated control; assay type: functional; settings: read-out: Activity; how it was run: as §1
[10] = system: A549; assay: Cytotoxicity against human A549 cells assessed as cell viability at1 uM after 48 hrs by MTT assay relative to untreated control; assay type: functional; how it was run: as §1
[11] = system: A549; assay: Cytotoxicity against human A549 cells assessed as cell viability at 0.1 uM after 48 hrs by MTT assay relative to untreated control; assay type: functional; settings: A549, 48 h, read-out: Activity; how it was run: as §1
[12] = system: SK-N-SH; assay: Cytotoxicity against human SK-N-SH cells assessed as cell viability at 0.1 uM after 48 hrs by MTT assay relative to untreated control; assay type: functional; settings: read-out: Activity; how it was run: as §1
[13] = system: SK-N-SH; assay: Cytotoxicity against human SK-N-SH cells assessed as cell viability at 5 uM after 48 hrs by MTT assay relative to untreated control; assay type: functional; settings: read-out: Activity; how it was run: as §1
[14] = system: A549; assay: Cytotoxicity against human A549 cells assessed as cell viability at 5 uM after 48 hrs by MTT assay relative to untreated control; assay type: functional; settings: A549, 48 h, read-out: Activity; how it was run: as §1

Structure (SMILES) | viability at 25 µM [1] | viability at 10 µM [2] | viability at 25 µM [3] | viability at 50 µM [4] | pIC50 [5] | pIC50 [6] | viability at 10 µM [7] | viability at 50 µM [8] | viability at 1 µM [9] | Activity [10] | viability at 0.1 µM [11] | viability at 0.1 µM [12] | viability at 5 µM [13] | viability at 5 µM [14]
CC(=O)O[C@H](CN1CCN(c2ccccc2)CC1)CN1Cc2cc3ccccc3nc2C1=O | 84.2% | 98.4% | 85.6% | 83.3% | 4.17 | 4.14 | 95.5% | 79.3% |  |  |  |  |  | 
COc1cccc2c1C(=O)c1c(O)c3c(c(O)c1C2=O)C[C@@](O)(C(=O)CO)C[C@@H]3O[C@H]1C[C@H](N)[C@H](O)[C@H](C)O1 [DOXORUBICIN] |  |  |  |  | 4.70 |  |  |  | 60.8% | 65.33% | 76.6% | 72.5% | 51% | 33.9%
O=C1c2nc3ccccc3cc2CN1CC(O)CN1CCN(c2ccccc2)CC1 (racemic) | 73.5% | 96.5% | 85.5% | 78.7% | 4.19 | 4.20 | 78.3% | 70.5% |  |  |  |  |  | 
O=C1c2nc3ccccc3cc2CN1C[C@@H](O)CN1CCN(c2ccccc2)CC1 | 69.1% | 90.7% | 81.8% | 74.7% | 4.79 | 4.26 | 76.8% | 49.4% |  |  |  |  |  | 
